The values below come from ChEMBL document CHEMBL4680068, “Towards a RIOK2 chemical probe: cellular potency improvement of a selective 2-(acylamino)pyridine series” (RSC Med Chem, 2021).

The target of assay [1] is Serine/threonine-protein kinase RIO2 (Homo sapiens, UniProt Q9BVS4). As to the kind of experiment: Displacement of tracer K5 from N-terminal nanoluciferase-tagged RIOK2 (unknown origin) expressed in HEK293 cells measured after 2 hrs by NanoBRET assay. In kind it is cell-based. A general note: In BRET a luciferase serves as donor, and the signal depends on an acceptor being close.

Assay [2] deals with T1, Mitogen-activated protein kinase 8 (Homo sapiens, UniProt P45983). The assay can be described thus: Inhibition of full length recombinant human MAPK8 using ATF2 as substrate incubated for 40 mins in presence of [gamma33P]ATP by radiometric scintillation analysis. The essentials: (§1)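 Eurofins radiometric enzymatic kinase assay run at the Km of ATP for each kinase. Activity was read as incorporation of radiolabelled ATP into a peptide substrate, in a homogeneous format.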

In assay [3] the target is T2, Mitogen-activated protein kinase 10 (Homo sapiens, UniProt P53779). As to the kind of experiment: Inhibition of full length recombinant human MAPK10 using peptide substrate incubated for 40 mins in presence of [gamma33P]ATP by radiometric scintillation analysis. An outline of the steps:
as §1

Assay [4] has as its target T3, Glycogen synthase kinase-3 alpha (Homo sapiens, UniProt P49840). The assay can be described thus: Inhibition of recombinant human GSK3alpha S449A mutant (2 to end residues) using YRRAAVPPSPSLSR peptide as substrate incubated for 40 mins in presence of [gamma33P]ATP by radiometric scintillation analysis. The essentials: (§2)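 Orthogonal homogeneous enzymatic kinase assay, run by a contract provider. GSK3α activity was read as incorporation of radiolabelled ATP into a peptide substrate. ATP was at its Km.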

For assay [5], the target named is T4, SNF-related serine/threonine-protein kinase (Homo sapiens, UniProt Q9NRH2).
T4 sequence (Q9NRH2 whole entry): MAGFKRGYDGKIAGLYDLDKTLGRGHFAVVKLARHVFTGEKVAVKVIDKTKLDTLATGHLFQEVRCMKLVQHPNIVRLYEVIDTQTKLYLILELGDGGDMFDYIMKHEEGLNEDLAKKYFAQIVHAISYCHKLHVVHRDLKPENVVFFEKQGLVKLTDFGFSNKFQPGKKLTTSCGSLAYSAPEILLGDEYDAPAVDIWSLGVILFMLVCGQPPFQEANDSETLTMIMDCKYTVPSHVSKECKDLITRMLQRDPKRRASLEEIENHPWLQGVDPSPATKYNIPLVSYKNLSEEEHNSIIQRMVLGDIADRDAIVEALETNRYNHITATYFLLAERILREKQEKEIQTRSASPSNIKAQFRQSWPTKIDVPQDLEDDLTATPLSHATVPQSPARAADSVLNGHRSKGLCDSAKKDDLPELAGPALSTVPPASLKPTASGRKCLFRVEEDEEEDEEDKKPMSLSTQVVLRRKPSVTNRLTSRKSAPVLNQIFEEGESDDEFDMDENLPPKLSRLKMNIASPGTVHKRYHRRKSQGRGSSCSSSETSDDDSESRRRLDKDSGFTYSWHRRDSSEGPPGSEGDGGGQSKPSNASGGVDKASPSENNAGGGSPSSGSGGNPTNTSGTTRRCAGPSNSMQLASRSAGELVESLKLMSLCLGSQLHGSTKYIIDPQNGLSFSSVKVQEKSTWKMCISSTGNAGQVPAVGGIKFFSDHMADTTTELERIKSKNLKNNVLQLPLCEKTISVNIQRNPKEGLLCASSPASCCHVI
As to the kind of experiment: Inhibition of recombinant human SNRK E97G/P116A mutant (1 to 505 residues) using KKLRRTLSFAEPG peptide as substrate incubated for 40 mins in presence of [gamma33P]ATP by radiometric scintillation analysis. An outline of the steps:
as §1

The target in assay [6] is T5, Homeodomain-interacting protein kinase 1 (Homo sapiens, UniProt Q86Z02). The assay can be described thus: Inhibition of human HIPK1 (158 to 555 residues) using myelin ba as substrate incubated for 40 mins in presence of [gamma33P]ATP by radiometric scintillation analysis. The essentials:
as §1

In assay [7] the target is T1, Mitogen-activated protein kinase 8. As to the kind of experiment: Binding affinity to full length recombinant human MAPK8 using ATF2 as substrate incubated for 40 mins in presence of [gamma33P]ATP by radiometric scintillation analysis. The essentials: as §1
Assay [8] deals with T2, Mitogen-activated protein kinase 10. The assay can be described thus: Binding affinity to full length recombinant human MAPK10 using peptide substrate incubated for 40 mins in presence of [gamma33P]ATP by radiometric scintillation analysis. An outline of the steps: as §1
Assay [9] deals with T3, Glycogen synthase kinase-3 alpha. The assay can be described thus: Binding affinity to recombinant human GSK3alpha S449A mutant (2 to end residues) using YRRAAVPPSPSLSR peptide as substrate incubated for 40 mins in presence of [gamma33P]ATP by radiometric scintillation analysis. An outline of the steps:
as §2

Assay [10] has as its target T4, SNF-related serine/threonine-protein kinase. As to the kind of experiment: Binding affinity to recombinant human SNRK E97G/P116A mutant (1 to 505 residues) using KKLRRTLSFAEPG peptide as substrate incubated for 40 mins in presence of [gamma33P]ATP by radiometric scintillation analysis. The essentials: as §1
Assay [11] has as its target T5, Homeodomain-interacting protein kinase 1. As to the kind of experiment: Binding affinity to human HIPK1 (158 to 555 residues) using myelin ba as substrate incubated for 40 mins in presence of [gamma33P]ATP by radiometric scintillation analysis. An outline of the steps:
as §1

For orientation: IC50 means the concentration needed to halve the response being measured. For orientation: Kd means the constant that tells how readily two partners part at equilibrium.

T5 sequence (Q86Z02 whole entry, the tested form may be a part): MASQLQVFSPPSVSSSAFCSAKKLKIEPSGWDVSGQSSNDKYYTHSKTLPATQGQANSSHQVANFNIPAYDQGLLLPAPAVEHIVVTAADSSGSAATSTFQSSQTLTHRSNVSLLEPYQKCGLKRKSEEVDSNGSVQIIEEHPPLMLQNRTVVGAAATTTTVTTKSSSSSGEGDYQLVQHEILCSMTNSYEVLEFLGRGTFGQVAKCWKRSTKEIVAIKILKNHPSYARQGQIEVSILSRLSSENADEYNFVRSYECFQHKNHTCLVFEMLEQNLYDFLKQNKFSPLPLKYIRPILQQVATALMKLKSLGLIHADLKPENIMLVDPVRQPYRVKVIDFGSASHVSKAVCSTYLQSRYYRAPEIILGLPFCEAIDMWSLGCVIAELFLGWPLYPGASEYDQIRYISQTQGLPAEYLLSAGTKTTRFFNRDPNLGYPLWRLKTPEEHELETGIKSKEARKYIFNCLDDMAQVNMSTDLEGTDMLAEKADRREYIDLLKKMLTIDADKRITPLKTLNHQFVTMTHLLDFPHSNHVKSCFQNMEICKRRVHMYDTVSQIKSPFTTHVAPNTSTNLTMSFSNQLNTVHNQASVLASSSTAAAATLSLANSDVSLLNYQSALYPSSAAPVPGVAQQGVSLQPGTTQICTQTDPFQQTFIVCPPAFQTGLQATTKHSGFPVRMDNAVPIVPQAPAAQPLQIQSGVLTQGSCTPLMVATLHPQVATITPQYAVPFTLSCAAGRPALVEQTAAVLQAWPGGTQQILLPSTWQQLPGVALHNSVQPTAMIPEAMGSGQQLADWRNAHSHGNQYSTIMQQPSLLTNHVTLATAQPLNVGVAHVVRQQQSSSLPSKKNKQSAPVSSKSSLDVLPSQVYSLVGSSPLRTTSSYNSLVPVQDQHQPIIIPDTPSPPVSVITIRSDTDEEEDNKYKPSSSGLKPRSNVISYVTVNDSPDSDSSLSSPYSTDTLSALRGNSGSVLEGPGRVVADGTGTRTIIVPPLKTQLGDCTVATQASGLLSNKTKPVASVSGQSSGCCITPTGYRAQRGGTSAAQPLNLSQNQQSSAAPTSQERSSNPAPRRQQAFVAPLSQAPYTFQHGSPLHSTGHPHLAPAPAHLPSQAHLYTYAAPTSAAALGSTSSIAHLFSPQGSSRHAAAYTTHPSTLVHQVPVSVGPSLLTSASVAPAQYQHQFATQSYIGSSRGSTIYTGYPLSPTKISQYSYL
Serine/threonine-protein kinase RIO2, sequence (Q9BVS4 whole entry): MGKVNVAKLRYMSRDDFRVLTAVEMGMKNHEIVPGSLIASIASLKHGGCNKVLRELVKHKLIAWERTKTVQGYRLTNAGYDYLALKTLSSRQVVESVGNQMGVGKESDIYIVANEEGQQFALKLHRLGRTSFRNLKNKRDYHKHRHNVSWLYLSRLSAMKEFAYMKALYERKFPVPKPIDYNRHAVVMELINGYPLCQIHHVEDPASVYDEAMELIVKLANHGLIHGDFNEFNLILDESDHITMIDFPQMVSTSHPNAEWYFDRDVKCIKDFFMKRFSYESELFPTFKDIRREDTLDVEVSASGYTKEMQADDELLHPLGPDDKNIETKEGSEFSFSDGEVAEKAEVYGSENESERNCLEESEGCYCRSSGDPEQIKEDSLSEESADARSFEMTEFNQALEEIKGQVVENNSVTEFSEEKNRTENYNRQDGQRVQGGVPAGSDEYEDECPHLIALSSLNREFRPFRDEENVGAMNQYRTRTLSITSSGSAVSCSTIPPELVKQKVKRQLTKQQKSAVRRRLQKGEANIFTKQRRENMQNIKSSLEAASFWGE
T1 sequence (P45983 whole entry): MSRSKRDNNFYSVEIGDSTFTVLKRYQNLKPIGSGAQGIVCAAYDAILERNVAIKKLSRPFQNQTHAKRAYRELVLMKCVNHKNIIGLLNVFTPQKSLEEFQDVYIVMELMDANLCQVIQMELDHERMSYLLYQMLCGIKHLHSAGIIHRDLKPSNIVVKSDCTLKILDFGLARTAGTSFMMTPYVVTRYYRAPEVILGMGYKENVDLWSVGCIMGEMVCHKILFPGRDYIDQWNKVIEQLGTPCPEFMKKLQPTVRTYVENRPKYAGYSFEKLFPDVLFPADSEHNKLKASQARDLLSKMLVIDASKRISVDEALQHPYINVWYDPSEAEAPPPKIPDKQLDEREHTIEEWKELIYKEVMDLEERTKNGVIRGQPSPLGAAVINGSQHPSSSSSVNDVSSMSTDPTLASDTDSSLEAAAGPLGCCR
T2 sequence (P53779 whole entry): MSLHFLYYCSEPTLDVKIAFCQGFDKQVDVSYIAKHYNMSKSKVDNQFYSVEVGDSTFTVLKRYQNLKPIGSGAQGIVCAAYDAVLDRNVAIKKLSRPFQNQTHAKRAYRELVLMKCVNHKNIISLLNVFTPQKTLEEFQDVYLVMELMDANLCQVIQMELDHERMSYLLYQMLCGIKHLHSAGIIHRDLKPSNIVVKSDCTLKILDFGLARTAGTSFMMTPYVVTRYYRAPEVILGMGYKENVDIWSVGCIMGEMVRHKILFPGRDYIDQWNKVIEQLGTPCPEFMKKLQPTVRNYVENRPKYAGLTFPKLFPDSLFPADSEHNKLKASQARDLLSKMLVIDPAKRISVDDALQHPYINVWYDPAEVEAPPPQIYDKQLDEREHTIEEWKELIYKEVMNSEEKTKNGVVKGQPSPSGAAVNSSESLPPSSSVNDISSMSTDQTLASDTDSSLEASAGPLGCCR
T3 sequence (P49840 whole entry): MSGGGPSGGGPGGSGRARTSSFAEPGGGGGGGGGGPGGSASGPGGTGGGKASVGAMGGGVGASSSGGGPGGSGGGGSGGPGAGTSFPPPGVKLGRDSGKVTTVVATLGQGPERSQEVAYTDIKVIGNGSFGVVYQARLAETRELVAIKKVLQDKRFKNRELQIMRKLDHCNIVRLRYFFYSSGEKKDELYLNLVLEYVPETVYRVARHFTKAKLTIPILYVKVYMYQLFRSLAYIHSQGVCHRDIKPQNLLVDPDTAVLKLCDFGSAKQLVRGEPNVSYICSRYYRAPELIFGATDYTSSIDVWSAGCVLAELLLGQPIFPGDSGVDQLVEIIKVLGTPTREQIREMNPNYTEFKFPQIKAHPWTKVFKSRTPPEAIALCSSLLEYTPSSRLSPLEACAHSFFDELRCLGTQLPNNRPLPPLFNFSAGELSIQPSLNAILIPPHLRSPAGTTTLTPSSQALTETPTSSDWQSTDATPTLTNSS

For `COc1ccnc(NC(=O)Cc2ccc3ccccc3c2)c1`, the 50% inhibitory concentration (IC50) was 5.2 µM in assay [1]; > 10 µM in assay [2]; 1.3 µM in [3]; 4.8 µM in assay [4]; > 10 µM in assay [5]; > 10 µM in assay [6].

For `Cc1ccnc(NC(=O)CCc2ccc3ccccc3c2)c1`, the 50% inhibitory concentration (IC50) in [1] was > 30 µM.

Molecule `COc1ccc2cc([C@@H](C)C(=O)Nc3cc(C)ccn3)ccc2c1` gave a concentration for half-maximal inhibition (IC50) in assay [1] of 7.6 µM.

On to `CCc1ccnc(NC(=O)Cc2ccc3ccccc3c2)c1`, for which the half-inhibitory concentration (IC50) in assay [1] worked out at 14.5 µM.

In assay [1], `COc1ccnc(NC(=O)[C@@H](C)c2ccc3cc(OC)ccc3c2)c1` came in with a half-maximal inhibitory concentration (IC50) of 5.3 µM.

As to `COc1ccc2cc([C@H](C)C(=O)Nc3cc(C)ccn3)ccc2c1`, the half-maximal inhibitory concentration (IC50) in [1] was 6.6 µM; in assay [2] it was > 10 µM; in assay [3], 5.1 µM; in [4], 4.5 µM; in [5] it was > 10 µM; in assay [6] it was > 10 µM.

As for `O=C(Cc1ccc2ccccc2c1)Nc1cc(Cl)ccn1`, the IC50 is 5 µM in assay [1]; > 10 µM in assay [2]; 0.52 µM in assay [3]; 0.86 µM in [4]; > 10 µM in assay [5]; > 10 µM in [6].

In the case of `Cc1ccnc(NC(=O)Cc2ccc3c(c2)OCO3)c1`, in assay [1], the IC50 is > 30 µM.

With `O=C(Cc1ccc2ccccc2c1)Nc1cc(C(F)(F)F)ccn1`, in assay [1], the half-maximal inhibitory concentration (IC50) was 7.5 µM.

Turning to `Cc1ccnc(NC(=O)Cc2ccc3ccccc3c2)c1`, the IC50 in assay [2] was > 10 µM; in assay [3], 4.7 µM; in assay [4], 5.2 µM; in assay [5], > 10 µM; in [6] it was > 10 µM. Also, the dissociation constant (Kd) in assay [7] stood at 0.22 µM; in [8], 0.34 µM; in assay [9] it was 0.87 µM; in assay [10], 0.89 µM; in assay [11] it was 1.1 µM.

Molecule `O=C(Cc1ccc2ccccc2c1)Nc1cc(Br)ccn1` came in with an IC50 in [1] of 13.4 µM.

Molecule `COc1ccnc(NC(=O)Cc2ccc(C)c(C)c2)c1` returned an IC50 in assay [1] of 28 µM.

`Cc1ccnc(NC(=O)COc2ccc3ccccc3c2)c1`: in [1], the IC50 was > 30 µM.

With `Cc1ccnc(NC(=O)Cc2ccc3c(c2)OCCO3)c1`, in assay [1], the IC50 is > 30 µM.

In assay [1], `COc1ccnc(NC(=O)Cc2ccc(-c3ccccc3)cc2)c1` had an IC50 of 7.6 µM.

For `COc1ccc2cc(C(C)C(=O)Nc3cc(C)ccn3)ccc2c1` (racemic), the IC50 is 5.2 µM in [1]; > 10 µM in assay [2]; 0.78 µM in assay [3]; 1.9 µM in assay [4]; > 10 µM in [5]; > 10 µM in [6].
